In ChEMBL document CHEMBL1132234, “Simplified pepstatins: synthesis and evaluation of N-terminally modified analogues” (J Med Chem, 1999):

Biological target: not listed separately
Experiment: (§1) The compound was tested for inhibitory effect towards the pepsin hydrolysis of Horseradish peroxidase
Design: species or system plant
How it was run: (§2)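 Pepsin (10 µg ≙ 35 units, freshly prepared) was mixed with DMSO serial dilutions of inhibitor (1.00 mg/mL solution, 1:10 then 1:2 steps), with horseradish peroxidase as protein substrate. Mixtures were serially diluted 1:2 in 0.05 N HCl, and residual peroxidase was read with o-phenylenediamine/H₂O₂ in 0.2 M phosphate pH 6.5 (15 min, room temperature, OD 492 nm). Pepstatin A served as reference. IC50 was determined.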

Row | IC50 [nM] | SMILES
1 | 4500 | CCCCCCC(O)[C@H](CC(C)C)NC(=O)[C@@H](NC(=O)[C@@H](NC(=O)C1CC1)C(C)C)C(C)C (stereo not given in full)
2 | 31 | CC(C)CC(=O)N[C@H](C(=O)N[C@H](C(=O)N[C@@H](CC(C)C)[C@@H](O)CC(=O)N[C@@H](C)C(=O)N[C@@H](CC(C)C)[C@@H](O)CC(=O)O)C(C)C)C(C)C [PEPSTATIN]

Biological target: Pepsin A (Sus scrofa, UniProt P00791)
Experiment: as §1
Design: species or system plant
How it was run: as §2

Sequence of Pepsin A (P00791 whole entry): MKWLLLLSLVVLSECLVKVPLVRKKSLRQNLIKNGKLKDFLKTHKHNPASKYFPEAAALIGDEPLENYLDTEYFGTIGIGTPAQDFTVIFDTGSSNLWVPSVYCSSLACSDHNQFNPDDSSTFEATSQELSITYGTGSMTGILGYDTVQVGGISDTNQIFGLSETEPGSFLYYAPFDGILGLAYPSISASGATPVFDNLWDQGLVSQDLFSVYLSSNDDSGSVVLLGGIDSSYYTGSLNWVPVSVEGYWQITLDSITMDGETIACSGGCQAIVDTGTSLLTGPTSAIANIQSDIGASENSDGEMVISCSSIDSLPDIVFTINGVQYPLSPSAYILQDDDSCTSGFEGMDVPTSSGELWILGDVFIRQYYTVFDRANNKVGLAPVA

Row | IC50 [nM] | SMILES
3 | 730 | CCCCCCC(O)[C@H](CC(C)C)NC(=O)[C@@H](NC(=O)[C@@H](NC(=O)CCc1ccccc1)C(C)C)C(C)C (stereo not given in full)
4 | 1200 | CCCCCCC(O)[C@H](CC(C)C)NC(=O)[C@@H](NC(=O)[C@@H](NC(=O)OC(C)C)C(C)C)C(C)C (stereo not given in full)
5 | 690 | CCCCCCC(O)[C@H](CC(C)C)NC(=O)[C@@H](NC(=O)[C@@H](NC(=O)OCc1ccccc1)C(C)C)C(C)C (stereo not given in full)
6 | 3200 | CCCCCCC(O)[C@H](CC(C)C)NC(=O)[C@@H](NC(=O)[C@@H](NC(=O)CC)C(C)C)C(C)C (stereo not given in full)
7 | 1100 | CCCCCCC(O)[C@H](CC(C)C)NC(=O)[C@@H](NC(=O)[C@@H](NC(=O)CC(C)(C)C)C(C)C)C(C)C (stereo not given in full)
8 | 920 | CCCCCCC(O)[C@H](CC(C)C)NC(=O)[C@@H](NC(=O)[C@@H](NC(=O)CC(C)C)C(C)C)C(C)C (stereo not given in full)
9 | 210 | CCCCCCC(O)[C@H](CC(C)C)NC(=O)[C@@H](NC(=O)[C@@H](NC(=O)OC(C)(C)C)C(C)C)C(C)C (stereo not given in full)
10 | 3600 | CCCCCCC(O)[C@H](CC(C)C)NC(=O)[C@@H](NC(=O)[C@@H](NC(=O)C(C)C)C(C)C)C(C)C (stereo not given in full)
